According to ChEMBL document CHEMBL1781975, “Synthesis, crystal structure and antimicrobial activity of deoxybenzoin derivatives from genistein” (2008):
≈ marks a conversion by molar mass, not a printed value. Calls of active or inactive are those of the source. The calls are words filed in the database; no cut-off is given here.

How the values were obtained:
Bacillus subtilis = experiment: Antibacterial activity against Bacillus subtilis after 24 hrs by MTT assay; assay type: functional
Outline: (§1)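 Broth microdilution MIC in Mueller-Hinton medium, compounds from a 50 mg/ml DMSO stock serially diluted in the wells. Inoculum approx. 10⁵ cfu/ml, incubated 37 °C for 24 h. MIC read visually. PBS (pH 7.4) with 2 mg/ml MTT then added, 12 h further incubation at room temperature, OD at 550 nm.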

Escherichia coli = experiment: Antibacterial activity against Escherichia coli after 24 hrs by MTT assay; assay type: functional; outline: as §1
Pseudomonas fluorescens = experiment: Antibacterial activity against Pseudomonas fluorescens after 24 hrs by MTT assay; assay type: functional; outline: as §1
Staphylococcus aureus = experiment: Antibacterial activity against Staphylococcus aureus after 24 hrs by MTT assay; assay type: functional; outline: as §1
Aspergillus niger = experiment: Antifungal activity against Aspergillus niger after 48 hrs by MTT assay; assay type: functional, organism-based
Outline: (§2)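 Fungi tested by microdilution in RPMI-1640 buffered with 0.165 mol/L MOPS to pH 7.0. Compounds from a 50 mg/ml DMSO stock serially diluted. Inoculum approx. 10⁵ cfu/ml, 37 °C for 48 h. MIC scored visually, then MTT (2 mg/ml in PBS) added, 12 h at room temperature, absorbance 550 nm.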

Candida albicans = experiment: Antifungal activity against Candida albicans after 48 hrs by MTT assay; assay type: functional, organism-based; outline: as §2
Trichophyton rubrum = experiment: Antifungal activity against Trichophyton rubrum after 48 hrs by MTT assay; assay type: functional, organism-based; outline: as §2

| MIC (Bacillus subtilis) [µg/mL] | MIC (Escherichia coli) [µg/mL] | MIC (Pseudomonas fluorescens) [µg/mL] | MIC (Staphylococcus aureus) [µg/mL] | MIC (Aspergillus niger) | MIC (Candida albicans) | MIC (Trichophyton rubrum) | SMILES |
| --- | --- | --- | --- | --- | --- | --- | --- |
| 45.5 (≈ 105 µM) | 48.5 (≈ 112 µM) | > 50 | > 50 | inactive | inactive | inactive | O=C(O)COc1ccc(CC(=O)c2c(O)cc(OCC(=O)O)cc2OCC(=O)O)cc1 |
| 12.5 (≈ 14.2 µM) | 25 (≈ 28.4 µM) | > 50 | > 50 | inactive | inactive | inactive | O=C(O)COc1ccc(CC(=O)c2c(OCC(=O)O)cc(OCC(=O)O)c(Cc3c(OCC(=O)O)cc(OCC(=O)O)c(C(=O)Cc4ccc(OCC(=O)O)cc4)c3O)c2O)cc1 |
| 40.5 (≈ 156 µM) | 42.5 (≈ 163 µM) | > 50 | > 50 | inactive | inactive | inactive | O=C(Cc1ccc(O)cc1)c1c(O)cc(O)cc1O |
| 25 (≈ 40.1 µM) | 25 (≈ 40.1 µM) | > 50 | > 50 | inactive | inactive | inactive | O=C(Cc1ccc(OCCCBr)cc1)c1c(O)cc(OCCCBr)cc1OCCCBr |
| 6.25 (≈ 4.97 µM) | 17.5 (≈ 13.9 µM) | > 50 | > 50 | inactive | inactive | inactive | O=C(Cc1ccc(OCCCBr)cc1)c1c(OCCCBr)cc(OCCCBr)c(Cc2c(OCCCBr)cc(OCCCBr)c(C(=O)Cc3ccc(OCCCBr)cc3)c2O)c1O |
| > 50 | > 50 | > 50 | > 50 | inactive | inactive | inactive | COc1ccc(CC(=O)c2c(O)cc(OC)cc2OC)cc1 |
| 31.5 (≈ 51.1 µM) | 38.5 (≈ 62.4 µM) | > 50 | > 50 | inactive | inactive | inactive | COc1ccc(CC(=O)c2c(OC)cc(OC)c(Cc3c(OC)cc(OC)c(C(=O)Cc4ccc(OC)cc4)c3O)c2O)cc1 |

Further lines, the molecule ahead of its results:

| SMILES | MIC (Bacillus subtilis) [µg/mL] | MIC (Escherichia coli) [µg/mL] | MIC (Pseudomonas fluorescens) [µg/mL] | MIC (Staphylococcus aureus) [µg/mL] | MIC (Aspergillus niger) | MIC (Candida albicans) | MIC (Trichophyton rubrum) |
| --- | --- | --- | --- | --- | --- | --- | --- |
| CC1(C)S[C@@H]2[C@H](NC(=O)Cc3ccccc3)C(=O)N2[C@H]1C(=O)O [PENICILLIN G] | 7.8 (≈ 23.3 µM) | > 50 | > 50 | 2 (≈ 5.98 µM) | – | – | – |
| O=c1c(-c2ccc(O)cc2)coc2cc(O)cc(O)c12 [GENISTEIN] | > 50 | > 50 | > 50 | > 50 | inactive | inactive | inactive |
| O=C(Cc1ccc(OCCBr)cc1)c1c(O)cc(OCCBr)cc1OCCBr | 30.5 (≈ 52.5 µM) | 36.5 (≈ 62.8 µM) | > 50 | > 50 | inactive | inactive | inactive |
| CC(=O)N1CCN(c2ccc(OCC3COC(Cn4ccnc4)(c4ccc(Cl)cc4Cl)O3)cc2)CC1 (stereo not given) [KETOCONAZOLE] | > 50 | > 50 | > 50 | > 50 | – | – | – |
| NC[C@H]1O[C@H](O[C@H]2[C@H](O)[C@@H](O[C@H]3O[C@H](CO)[C@@H](O)[C@H](N)[C@H]3O)[C@H](N)C[C@@H]2N)[C@H](O)[C@@H](O)[C@@H]1O [KANAMYCIN] | 1 (≈ 2.06 µM) | 0.45 (≈ 0.929 µM) | 3.9 (≈ 8.05 µM) | 1 (≈ 2.06 µM) | – | – | – |
